Reference: PMC7564327 (Acta Pharmaceutica Sinica. B, 2020)

What was measured:
hOAT1 = target: T1, hOAT1 (Homo sapiens, UniProt Q4U2R8); test: Cellular uptake in MDCK-hOAT1 vs Mock cells; type: in vitro ADME; details: 100 μmol/L, substrate if >2-fold of wild type
T1 sequence (Q4U2R8 1-563): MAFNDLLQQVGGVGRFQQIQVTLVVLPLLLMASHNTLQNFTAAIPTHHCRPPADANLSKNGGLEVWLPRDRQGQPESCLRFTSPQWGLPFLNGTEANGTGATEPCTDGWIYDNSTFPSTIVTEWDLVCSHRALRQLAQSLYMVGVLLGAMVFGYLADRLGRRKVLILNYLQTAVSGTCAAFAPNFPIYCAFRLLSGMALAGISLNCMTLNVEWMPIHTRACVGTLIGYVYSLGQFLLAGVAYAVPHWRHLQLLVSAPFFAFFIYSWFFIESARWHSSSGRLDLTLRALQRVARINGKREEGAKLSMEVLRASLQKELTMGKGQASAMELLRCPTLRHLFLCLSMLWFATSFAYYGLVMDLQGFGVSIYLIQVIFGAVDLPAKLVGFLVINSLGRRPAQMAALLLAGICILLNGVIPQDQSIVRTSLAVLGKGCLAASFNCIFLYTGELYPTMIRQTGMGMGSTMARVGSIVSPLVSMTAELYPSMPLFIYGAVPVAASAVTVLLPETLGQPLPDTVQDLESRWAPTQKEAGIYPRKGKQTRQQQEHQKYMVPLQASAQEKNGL
Procedure, shortened: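 Transfected cells and matching Mock cells were seeded at 2 × 10⁵ cells/mL and grown 2 days. After a DPBS (pH 7.4) wash and 10 min preincubation at 37 °C, cells took up 100 μmol/L test compound for 2–5 min at 37 °C. Uptake was stopped with three ice-cold DPBS washes, followed by methanol extraction and HPLC–MS. Values were normalised to BCA protein and compared with Mock.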

mOatp1b2 = test: qRT-PCR of mOatp1b2 mRNA in liver of treated mice; type: in vivo; details: mice given 20 mg/kg TDE with 20 mg/kg IPT, ISP or 200 mg/kg AD extract, 4 h
mice kidney slices = test: In vitro uptake of TDE in mice kidney slices; type: in vitro ADME, Kunming mice; details: TDE 10 μmol/L
Procedure, shortened: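 Kunming mice (20–25 g, fasted 12 h) were anaesthetised with urethane, and kidney or liver was decapsulated into ice-cold oxygenated buffer at pH 7.5. Slices of about 30 mg were preincubated 5 min under carbogen at 4 or 37 °C. They were then incubated with 10 μmol/L test compound for 5, 10 or 30 min, with or without reference OAT1/OAT3 or OATP inhibitors or co-ingredients. Slices were then washed, blotted, weighed and homogenised, then extracted with methanol and an internal standard for HPLC–MS.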

hOATP2B1 = target: T2, hOATP2B1 (Homo sapiens, UniProt O94956); test: Inhibition of 3H-ES uptake in HEK293-hOATP2B1 cells; type: in vitro ADME; details: 100 μmol/L IPT, ISP; substrate 3H-ES
T2 sequence (O94956 1-709): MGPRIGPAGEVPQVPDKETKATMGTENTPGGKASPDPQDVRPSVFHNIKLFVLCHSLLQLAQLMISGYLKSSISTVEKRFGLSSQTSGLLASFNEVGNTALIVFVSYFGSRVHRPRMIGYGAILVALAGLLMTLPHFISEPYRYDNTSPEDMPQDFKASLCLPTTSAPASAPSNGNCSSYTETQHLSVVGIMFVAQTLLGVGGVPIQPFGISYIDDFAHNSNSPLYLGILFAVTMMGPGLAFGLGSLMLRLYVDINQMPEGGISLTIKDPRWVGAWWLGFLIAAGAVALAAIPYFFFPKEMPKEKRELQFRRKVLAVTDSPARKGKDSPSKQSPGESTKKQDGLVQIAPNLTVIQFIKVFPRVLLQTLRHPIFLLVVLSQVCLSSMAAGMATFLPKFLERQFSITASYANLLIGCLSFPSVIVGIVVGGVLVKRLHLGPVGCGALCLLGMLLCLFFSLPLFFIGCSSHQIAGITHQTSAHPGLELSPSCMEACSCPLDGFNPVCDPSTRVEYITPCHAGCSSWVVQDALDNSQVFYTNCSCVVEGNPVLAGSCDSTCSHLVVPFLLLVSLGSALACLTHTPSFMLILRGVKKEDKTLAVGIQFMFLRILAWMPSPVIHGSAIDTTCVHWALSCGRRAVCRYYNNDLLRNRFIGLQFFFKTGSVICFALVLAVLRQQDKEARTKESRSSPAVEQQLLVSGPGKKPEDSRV
Procedure, shortened: (§1)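 Test compounds were made as DMSO stocks (20 mmol/L, or 10 mg/mL for extract) and diluted in PBS to a final DMSO below 0.5%. Cells were exposed at 37 °C to probe plus or minus test compound. The probe was 5 μmol/L ¹⁴C-PAH for 5 min (hOAT1) or 50 nmol/L ³H-estrone sulfate for 2 min (hOAT3, hOATP2B1). Screens used 100 μmol/L (extract 100 mg/L); IC50 came from varied concentrations. Cells were then given three cold DPBS washes, lysed in 0.1 mol/L NaOH and read by scintillation counting. Data are mean ± SD, n = 3.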

hOAT3 = target: T3, hOAT3 (Homo sapiens, UniProt Q8TCC7); test: Inhibition of 3H-ES uptake in S2-hOAT3 cells; type: in vitro ADME; details: for inhibition of the activity of hOAT3: 100 μmol/L IPT, ISP, 100 μg/mL AD extract, substrate 3H-ES
T3 sequence (Q8TCC7 1-542): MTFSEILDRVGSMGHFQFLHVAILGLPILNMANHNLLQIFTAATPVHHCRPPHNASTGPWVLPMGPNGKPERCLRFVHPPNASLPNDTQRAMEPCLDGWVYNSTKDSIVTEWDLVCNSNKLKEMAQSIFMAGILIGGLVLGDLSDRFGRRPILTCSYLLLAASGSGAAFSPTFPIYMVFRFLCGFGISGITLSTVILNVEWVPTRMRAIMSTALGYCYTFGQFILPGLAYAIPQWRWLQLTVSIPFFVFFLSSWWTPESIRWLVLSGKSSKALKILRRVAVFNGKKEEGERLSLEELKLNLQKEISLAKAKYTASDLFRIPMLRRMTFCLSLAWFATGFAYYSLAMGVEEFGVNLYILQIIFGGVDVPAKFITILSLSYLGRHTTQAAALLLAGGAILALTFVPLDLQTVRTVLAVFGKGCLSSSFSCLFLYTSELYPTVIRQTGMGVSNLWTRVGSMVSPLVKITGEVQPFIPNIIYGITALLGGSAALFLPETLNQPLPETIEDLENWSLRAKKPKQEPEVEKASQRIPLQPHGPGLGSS
Procedure, shortened: as §1

[1] = Tissue distribution of TDE in mice; details: oral 20 mg/kg TDE with 20 mg/kg IPT, 20 mg/kg ISP or 200 mg/kg AD extract, 1, 2 and 4 h; for accumulation of TDE in kidney vs TDE alone / accumulation of TDE in liver vs TDE alone: P < 0.05

Row | Structure (SMILES) | accumulation in MDCK-hOAT1, fold higher than in MDCK-Mock (hOAT1) [fold] | mRNA level of mOatp1b2 decreased to, compared to TDE alone (mOatp1b2) [%] | effect on the uptake of TDE in kidney slices (mice kidney slices) | inhibition to hOATP2B1 (hOATP2B1) | IC50 (hOAT3) [µM] | inhibition of the activity of hOAT3 (hOAT3) | concentration of TDE in blood vs TDE alone [1] | concentration of TDE in brain vs TDE alone [1] | accumulation of TDE in kidney vs TDE alone [1] | accumulation of TDE in liver vs TDE alone [1]
1 | CC(C)=CCOc1c2occc2cc2ccc(=O)oc12 [IPT, imperatorin] | ~4.92 | 61 | significant inhibition | weak or no inhibition | 2.74 | significantly inhibited | significantly enhanced | significantly enhanced | significantly decreased | significantly decreased
2 | CC(C)=CCOc1c2ccoc2cc2oc(=O)ccc12 [ISP, isoimperatorin] | ~3.40 | 50 | significant inhibition | weak or no inhibition | 11.7 | significantly inhibited | significantly enhanced | significantly enhanced | significantly decreased | significantly decreased
